Source: PubChem
The list is not random: actives were taken first. Their share in the collection is about 2.4%.
UBC13 polyUb: UBC13 polyubiquitin chain formation inhibitors, primary screen, biochemical, TR-FRET, uHTS | Ubiquitin-conjugating enzyme E2 N (Homo sapiens), P61088 | inhibition, % at 20 µM | 0.47% of 330,000 active | AID 485273, 2010; in the data active = inhibition above about 45%, passing the limit was not always enough
Target sequence (P61088 whole entry, looked up): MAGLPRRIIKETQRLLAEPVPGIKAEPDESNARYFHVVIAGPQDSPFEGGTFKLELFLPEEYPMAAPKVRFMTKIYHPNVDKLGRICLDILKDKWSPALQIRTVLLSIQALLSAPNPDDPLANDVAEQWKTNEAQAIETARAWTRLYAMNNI
DNA FID counter: compounds displacing fluorescent DNA intercalator, primary screen, artefact control for HCV NS3 helicase inhibitor project, biochemical, FID fluorescence; DNA fluorescent intercalator displacement; AID 1845, 2009; inhibition, % at 7.9 µM; 0.17% of 290,000 active; in the data active = inhibition above about 37%;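 also: 0% = vehicle and 100% = reference compound; higher means more ethidium bromide displaced from hairpin DNA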
Apaf-1 inh: inhibitors of human Apaf-1 apoptosome, primary screen, biochemical, DEVD-Rh110 fluorescence, uHTS; Apoptotic protease-activating factor 1 (Homo sapiens), O14727; reconstituted apoptosome caspase-3 activity; inhibition, % at 20 µM; 0.71% of 330,000 active; active = inhibition of at least 40% at 20 µM;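 also: plate controls were DMSO wells for no effect and DEVD-CHO caspase inhibitor wells for full effect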
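System – cell-free apoptosome with Apaf-1, procaspase-3 and caspase-9 · Buffer or medium – pH 7.5 Hepes buffer with CHAPS, BSA, DTT · Also added – cytochrome c with DEVD-Rh110 · Times – 30 min compound preincubation, 50 min activation, room temperature · Technique – Rh110 fluorescence intensity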
ANO1 block: TMEM16A chloride channel inhibitors, primary screen, cell-based, HTS; normalized B-score (activity score, 25-100; higher = stronger inhibition) at 10 µM; HEK293 TMEM16A/YFP iodide influx fluorescence, ionomycin; Anoctamin-1 (Mus musculus), Q8BHY3; 1.2% of 310,000 active;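 active = ratio plate-corrected score three or more library SD toward inhibition, starting fluorescence score within five deviations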;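 also: score derived from kinetic fluorescence span divided by baseline fluorescence per well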
TMEM16A act: TMEM16A chloride channel activators or potentiators, primary screen, cell-based, HTS | 0.3% of 340,000 active | Anoctamin-1 (Mus musculus), Q8BHY3 | HEK293 TMEM16A/YFP-H148Q/I152L, iodide quench fluorescence; active compounds read low | B-score at 10 µM;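 active = fluorescence-ratio B-score plate-corrected deviation score at least 3 library SD below zero, with starting fluorescence score within 5 deviations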;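 also: channel opened by trigger with iodide after compound preincubation; score built on the fluorescence ratio of max minus min over baseline; more negative score means more quench and so TMEM16A activation or potentiation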
Casp3 UBC13 ctr: CASP3 inhibitor validation, counterassay for project on UBE2N polyubiquitination blockers, biochemical, one dose. shares compounds with UBC13 polyUb. Recombinant caspase-3, Caspase-Glo 3/7 luminescence, 60 min. inhibition, % at 20 µM. 4% of 1,400 active. AID 488856, 2010;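 active = mean inhibition across replicates above about 26%, limit read from the data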;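 also: plate controls were DMSO with caspase-3 for no effect and DMSO wells lacking enzyme for full effect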
Target sequence (P42574 whole entry, looked up): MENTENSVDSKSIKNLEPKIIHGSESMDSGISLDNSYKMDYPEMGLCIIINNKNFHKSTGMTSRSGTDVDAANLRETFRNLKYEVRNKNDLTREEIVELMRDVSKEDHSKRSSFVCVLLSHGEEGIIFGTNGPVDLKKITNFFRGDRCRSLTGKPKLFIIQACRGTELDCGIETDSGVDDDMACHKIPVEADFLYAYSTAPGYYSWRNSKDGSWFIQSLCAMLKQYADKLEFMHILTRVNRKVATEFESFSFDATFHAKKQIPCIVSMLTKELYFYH
UBC13 conf: UBC13 polyubiquitination inhibitors, single-point retest, confirmation, biochemical, TR-FRET, single concentration | inhibition, % at 10 µM | 68% of 1,400 active | shares compounds with UBC13 polyUb; in the data active = inhibition above about 45%
Active calls of the source: *; i = inactive; / = no result given.

SMILES	UBC13 polyUb	DNA FID counter	Apaf-1 inh	ANO1 block	TMEM16A act	Casp3 UBC13 ctr	UBC13 conf
CCC(=O)Nc1c(C#N)c2nc3ccccc3nc2n1-c1ccc(C)cc1	/	/	/	/	i	/	/
O=C1c2cccc3cccc(c23)C(=O)N1CCN1CCN(CC(O)COCc2ccc(Cl)cc2)CC1 (stereo not drawn)	98.1*	12.2	1.3	i	i	-3.6	108.4*
Cc1cc(C)cc(N(C(=O)c2snc(C(N)=O)c2N)C(C(=O)NCC2CCCO2)c2cccs2)c1 (stereo not drawn)	65.6*	-32.8	19.8	i	i	2.4	70.7*
Cc1ccc(C(C(=O)NCC2CCCO2)N(C(=O)c2snc(C(N)=O)c2N)c2ccc(C)c(C)c2)o1 (stereo not drawn)	64.6*	-42.4	14.9	i	i	-0.4	70.1*
CCOC(=O)c1c(-c2ccccc2)oc2ccc(OCC(O)CN(C)C)cc12 (stereo not drawn)	46.6*	21.9	18.9	i	i	-4.1	52.2*
O=C(NCCCCCCNC(=O)OCc1ccccc1)OCc1ccccc1	/	/	/	/	i	/	/
O=C(CCC1CCCNC1)c1ccccc1 (stereo not drawn)	-0.1	-0.1	-11.5	i	/	/	/
CCc1ccc(OCCNc2cc(N3CCNC(C)C3)ccc2[N+](=O)[O-])cc1 (stereo not drawn)	68.3*	/	75.0*	/	i	-4.0	55.3*
CCN(CC)CCOC(=O)c1ccc(N/C=C(/C#N)c2nc(-c3ccc(OC)cc3)cs2)cc1	96.4*	6.0	35.3	i	i	-0.4	129.6*
Cc1ccccc1CN1CCC(CNC(=O)C2CCCN(c3ncnc4c3nc3n4CCCCC3)C2)CC1 (stereo not drawn)	71.7*	29.3	8.6	i	i	1.1	89.5*
COc1ccccc1NC(=O)CN1CCC(n2nnc3cc(F)ccc32)CC1	70.0*	-12.4	10.7	i	i	-2.7	69.2*
COc1ccc(Cl)cc1NC(=O)CN1CCC(n2nnc3cc(C)ccc32)CC1	45.7*	0.8	23.9	i	i	-0.9	50.7*
N#CCCn1nc(-c2ccccc2)c2ccccc2c1=O	5.2	-13.6	-1.3	i	i	/	/
CCOC(=O)C1=C(C)Nc2ccccc2N=C1NC(=O)c1cc(C)on1	-15.9	/	7.5	/	i	/	/
O=C(NCCCn1ccnc1)C1CCN(S(=O)(=O)c2cc([N+](=O)[O-])ccc2Cl)CC1	82.3*	/	23.4	/	i	-1.3	63.9*
CCOc1ncccc1C(=O)OCC(=O)N(CC(C)C)C1CCS(=O)(=O)C1 (stereo not drawn)	-4.1	-20.8	-1.9	i	i	/	/
O=C1c2cccc3cccc(c23)C(=O)N1CC1CCN(CC(O)COc2ccc3ccccc3c2)CC1 (stereo not drawn)	79.0*	/	36.3	i	i	-0.7	85.2*
Cc1ccc(C(=O)NCCn2c(N)c(C#N)c3nc4ccccc4nc32)cc1	-1.1	-16.6	10.5	i	i	/	/
Cc1cc(C)cc(N(C(=O)c2snc(C(N)=O)c2N)C(C(=O)NCC2CCCO2)c2ccc(C)o2)c1 (stereo not drawn)	60.5*	-44.1	16.0	i	i	-0.2	49.1*
CC(C)(C)c1ccc(C(=O)NNc2cc(N3CCOCC3)nc(N3CCOCC3)n2)cc1	12.2	-9.5	36.2	i	i	/	/
COc1ccc(CN2C(=O)c3cccc4cccc2c34)cc1F	64.4*	-24.0	11.7	i	i	0.5	62.4*
Cc1ccccc1CNC(=O)CCCC(=O)n1nc(C)c2ccccc21	45.7*	-31.2	11.7	i	i	1.4	62.9*
O=C1c2cccc3cccc(c23)C(=O)N1CCN1CCN(CC(O)COc2ccc3ccccc3c2)CC1 (stereo not drawn)	105.4*	0.0	18.3	i	i	-2.4	112.0*
CCC(=O)Nc1cccc(C2=NOC3(C2)C[C@@H](C(N)=O)N(C(=O)c2ccccc2C(=O)c2ccccc2)C3)c1 (stereo partly drawn)	-7.7	/	2.7	i	i	/	/
CCN1CCN(Cc2ccc(NC(=O)c3cc(NC(=O)c4cnn(-c5ccccc5)c4N)cc(OC)c3)cc2C(F)(F)F)CC1	78.6*	/	19.0	i	i	-4.3	50.4*
SMILES	UBC13 polyUb	DNA FID counter	Apaf-1 inh	ANO1 block	TMEM16A act	Casp3 UBC13 ctr	UBC13 conf
N#Cc1ccc(OCC(=O)NNC(=S)NC(=O)C2CC2)cc1	105.5*	/	-3.2	/	i	-1.3	101.5*
CN1CCN(CCCNC(=O)c2cn(C3CCCCC3)c(=O)c3c2c2ccccc2n3C)CC1	64.4*	15.8	-1.9	i	i	-3.8	63.5*
Cc1ccc(-c2nn3c(C)nnc3c3ccccc23)cc1S(=O)(=O)NCCN1CCOCC1	10.4	0.7	7.1	i	i	/	/
NC(=O)C1CCN(c2oc(-c3cccs3)nc2S(=O)(=O)c2ccc(Br)cc2)CC1	8.8	/	12.3	/	i	/	/
Cc1[nH]c2ccccc2c1N=Nc1ccccc1C(=O)O	-20.8	-23.0	3.0	i	i	/	/
N#C/C(=C\c1ccc(Cl)cc1)C(=O)Nc1cccnc1	5.2	-2.8	-23.8	i	i	/	/
O=C(COC(=O)c1c[nH]c(=O)[nH]c1=O)Nc1cccc([N+](=O)[O-])c1	66.3*	/	-7.8	/	i	-2.6	75.6*
O=C(Nc1ccc(Cl)c(C(F)(F)F)c1)NC1CC2CCCC(C1)N2Cc1ccccc1 (stereo not drawn)	46.2*	18.4	22.3	100*	/	-5.0	62.9*
CN(C)CCCN(C(=O)c1ccc(S(=O)(=O)N2CCc3ccccc32)cc1)c1nc2ccc(F)cc2s1	32.4	20.4	12.3	i	i	/	/
